# Reference: ChEMBL document CHEMBL3877264, “Quinolidene-rhodanine conjugates: Facile synthesis and biological evaluation” (Eur J Med Chem, 2017)
# Assays:
# Type in all cases: functional
# [1] = tested on: Bacillus subtilis; assay: Antibacterial activity against Bacillus subtilis NCIM 2079 measured after 12 hrs; settings: NCIM 2079, 12 h
# Outline: (§1)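 Bacteria grown in LB at 37 °C and 180 rpm to OD 1. Compounds added to wells, then 0.1% inoculum of 1 OD culture (620 nm). Growth read as OD at 620 nm after 8 h for gram-negative and after 12 h for gram-positive strains.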
# [2] = tested on: Pseudomonas fluorescens; assay: Growth inhibition of Pseudomonas fluorescens NCIM 2036 at 10 ug/ml measured after 8 hrs relative to control; settings: NCIM 2036, 8 h, read-out: GI; outline: as §1
# [3] = tested on: Pseudomonas fluorescens; assay: Growth inhibition of Pseudomonas fluorescens NCIM 2036 at 3 ug/ml measured after 8 hrs relative to control; settings: NCIM 2036, 8 h, read-out: GI; outline: as §1
# [4] = tested on: Escherichia coli; assay: Growth inhibition of Escherichia coli NCIM 2688 at 30 ug/ml measured after 8 hrs relative to control; settings: NCIM 2688, 8 h, read-out: GI; outline: as §1
# [5] = tested on: Bacillus subtilis; assay: Growth inhibition of Bacillus subtilis NCIM 2079 at 30 ug/ml measured after 12 hrs relative to control; settings: NCIM 2079, 12 h, read-out: GI; outline: as §1
# [6] = tested on: Mycobacterium tuberculosis; assay: Growth inhibition of Mycobacterium tuberculosis H37Ra ATCC 25177 at active stage measured after 8 days by XTT dye based two fold dilution method; settings: H37Ra ATCC 25177, 192 h
# Outline: (§2)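 MTB H37Ra was grown in Dubos medium, then exposed in Mycobacterium pheli minimal medium (pH 6.6) to compounds dissolved in DMSO. The assay ended on day 8 (active) or day 12 (dormant). Viable cells were measured by XTT reduction menadione assay at 470 nm, blank-corrected, relative to vehicle control. Triplicates were expressed as mean ± SD. MIC came from dose-response curves.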
# [7] = tested on: Aspergillus niger; assay: Antifungal activity against Aspergillus niger NCIM 1196 by standard agar method
# Outline: (§3)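 MICs determined by standard agar method; DMSO as solvent control.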
# [8] = tested on: Mycobacterium tuberculosis; assay: Growth inhibition of Mycobacterium bovis BCG ATCC 35743 at dormant stage at 3 ug/ml measured after 12 days by nitrate reductase dye based two fold dilution method relative to control; settings: BCG str. ATCC 35743, 288 h, read-out: GI
# Outline: (§4)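 M. bovis BCG was grown in Dubos medium and assayed in Mycobacterium pheli minimal medium (pH 6.6), with compounds from DMSO stocks. Incubation lasted 8 days for active and 12 days for dormant cultures. Viability was read by nitrate reductase at 540 nm against cell-free blanks, with vehicle set as 100% growth. Primary screen was at 30, 10 and 3 µg/ml, in triplicate, mean ± SD. MIC was taken from dose-response curves.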
# [9] = tested on: Pseudomonas fluorescens; assay: Growth inhibition of Pseudomonas fluorescens NCIM 2036 at 30 ug/ml measured after 8 hrs relative to control; settings: NCIM 2036, 8 h, read-out: GI; outline: as §1
# [10] = tested on: Bacillus subtilis; assay: Growth inhibition of Bacillus subtilis NCIM 2079 at 10 ug/ml measured after 12 hrs relative to control; settings: NCIM 2079, 12 h, read-out: GI; outline: as §1
# [11] = tested on: Staphylococcus aureus; assay: Growth inhibition of Staphylococcus aureus NCIM 2010 at 30 ug/ml measured after 12 hrs relative to control; settings: NCIM 2010, 12 h, read-out: GI; outline: as §1
# [12] = tested on: Mycobacterium tuberculosis; assay: Growth inhibition of Mycobacterium bovis BCG ATCC 35743 at active stage measured after 8 days by nitrate reductase dye based two fold dilution method; settings: BCG str. ATCC 35743, 192 h; outline: as §4
# [13] = tested on: Staphylococcus aureus; assay: Antibacterial activity against of Staphylococcus aureus NCIM 2010 measured after 12 hrs; settings: NCIM 2010, 12 h; outline: as §1
# [14] = tested on: Mycobacterium tuberculosis; assay: Growth inhibition of Mycobacterium bovis BCG ATCC 35743 at dormant stage at 10 ug/ml measured after 12 days by nitrate reductase dye based two fold dilution method relative to control; settings: BCG str. ATCC 35743, 288 h, read-out: GI; outline: as §4
# [15] = tested on: Escherichia coli; assay: Antibacterial activity against Escherichia coli NCIM 2688 measured after 8 hrs; settings: NCIM 2688, 8 h; outline: as §1
# [16] = tested on: Mycobacterium tuberculosis; assay: Growth inhibition of Mycobacterium bovis BCG ATCC 35743 at dormant stage measured after 12 days by nitrate reductase dye based two fold dilution method; settings: BCG str. ATCC 35743, 288 h; outline: as §4
# [17] = tested on: Staphylococcus aureus; assay: Growth inhibition of Staphylococcus aureus NCIM 2010 at 10 ug/ml measured after 12 hrs relative to control; settings: NCIM 2010, 12 h, read-out: GI; outline: as §1
# [18] = tested on: Mycobacterium tuberculosis; assay: Growth inhibition of Mycobacterium tuberculosis H37Ra ATCC 25177 at dormant stage measured after 12 days by XTT dye based two fold dilution method; settings: H37Ra ATCC 25177, 288 h; outline: as §2
# [19] = tested on: Staphylococcus aureus; assay: Growth inhibition of Staphylococcus aureus NCIM 2010 at 3 ug/ml measured after 12 hrs relative to control; settings: NCIM 2010, 12 h, read-out: GI; outline: as §1
# [20] = tested on: Candida albicans; assay: Antifungal activity against Candida albicans NCIM 3471 by standard agar method; outline: as §3
# [21] = tested on: Escherichia coli; assay: Growth inhibition of Escherichia coli NCIM 2688 at 3 ug/ml measured after 8 hrs relative to control; settings: NCIM 2688, 8 h, read-out: GI; outline: as §1
# [22] = tested on: Escherichia coli; assay: Growth inhibition of Escherichia coli NCIM 2688 at 10 ug/ml measured after 8 hrs relative to control; settings: NCIM 2688, 8 h, read-out: GI; outline: as §1
# [23] = Antifungal activity against Cryptococcus neoformans NCIM 576 by standard agar method; outline: as §3
# [24] = tested on: Mycobacterium tuberculosis; assay: Growth inhibition of Mycobacterium bovis BCG ATCC 35743 at dormant stage at 30 ug/ml measured after 12 days by nitrate reductase dye based two fold dilution method relative to control; settings: BCG str. ATCC 35743, 288 h, read-out: GI; outline: as §4
# [25] = tested on: Pseudomonas fluorescens; assay: Antibacterial activity against Pseudomonas fluorescens NCIM 2036 measured after 8 hrs; settings: NCIM 2036, 8 h; outline: as §1
# [26] = Antifungal activity against Fusarium oxysporum NCIM 1332 by standard agar method; outline: as §3
# [27] = tested on: Bacillus subtilis; assay: Growth inhibition of Bacillus subtilis NCIM 2079 at 3 ug/ml measured after 12 hrs relative to control; settings: NCIM 2079, 12 h, read-out: GI; outline: as §1
# [28] = tested on: Aspergillus flavus; assay: Antifungal activity against Aspergillus flavus NCIM 539 by standard agar method; outline: as §3
Compound,MIC [1],inhibition of growth at 10 µg/mL [2],inhibition of growth at 3 µg/mL [3],inhibition of growth at 30 µg/mL [4],inhibition of growth at 30 µg/mL [5],IC50 [6],IC90 [6],MIC [7],inhibition of growth at 3 µg/mL [8],inhibition of growth at 30 µg/mL [9],inhibition of growth at 10 µg/mL [10],inhibition of growth at 30 µg/mL [11],IC50 [12],IC90 [12],MIC [13],inhibition of growth at 10 µg/mL [14],MIC [15],IC50 [16],IC90 [16],inhibition of growth at 10 µg/mL [17],also measured
O=C1NC(=S)S/C1=C\c1cc2ccccc2nc1Cl,> 30 µg/mL,-9.65%,-17.5%,-28.5%,0.707%,> 30 µg/mL,> 30 µg/mL,100 µg/mL,-80.1%,5.4%,0.915%,-28.2%,> 30 µg/mL,> 30 µg/mL,> 30 µg/mL,-22.1%,> 30 µg/mL,> 30 µg/mL,> 30 µg/mL,-21.3%,IC50 [18]: > 30 µg/mL; IC90 [18]: > 30 µg/mL; inhibition of growth at 3 µg/mL [19]: -15.7%; MIC [20]: 150 µg/mL; inhibition of growth at 3 µg/mL [21]: -40.6%; inhibition of growth at 10 µg/mL [22]: -14.7%; MIC [23]: 50 µg/mL; inhibition of growth at 30 µg/mL [24]: -43.1%; MIC [25]: > 30 µg/mL; MIC [26]: 100 µg/mL; inhibition of growth at 3 µg/mL [27]: 7.53%; MIC [28]: 150 µg/mL
COc1ccc2nc(Cl)c(/C=C3\SC(=S)N(CCC(=O)O)C3=O)cc2c1,> 30 µg/mL,-17%,-4.49%,13.5%,-3.99%,> 30 µg/mL,> 30 µg/mL,175 µg/mL,25.4%,-27.3%,-1.08%,-16.1%,> 30 µg/mL,> 30 µg/mL,> 30 µg/mL,27.2%,> 30 µg/mL,> 30 µg/mL,> 30 µg/mL,-21.7%,IC50 [18]: > 30 µg/mL; IC90 [18]: > 30 µg/mL; inhibition of growth at 3 µg/mL [19]: -2.06%; MIC [20]: 125 µg/mL; inhibition of growth at 3 µg/mL [21]: 20.7%; inhibition of growth at 10 µg/mL [22]: 14.4%; MIC [23]: 150 µg/mL; inhibition of growth at 30 µg/mL [24]: 27.2%; MIC [25]: > 30 µg/mL; MIC [26]: 175 µg/mL; inhibition of growth at 3 µg/mL [27]: -6.61%; MIC [28]: 100 µg/mL
COc1ccc2cc(/C=C3\SC(=S)N(CC(=O)O)C3=O)c(Cl)nc2c1,> 30 µg/mL,-54.3%,4.92%,-17.9%,6.8%,> 30 µg/mL,> 30 µg/mL,150 µg/mL,-1.36%,10.3%,-0.0845%,-17.7%,> 30 µg/mL,> 30 µg/mL,> 30 µg/mL,33%,> 30 µg/mL,> 30 µg/mL,> 30 µg/mL,-11.3%,IC50 [18]: > 30 µg/mL; IC90 [18]: > 30 µg/mL; inhibition of growth at 3 µg/mL [19]: -13.7%; MIC [20]: 50 µg/mL; inhibition of growth at 3 µg/mL [21]: 2.49%; inhibition of growth at 10 µg/mL [22]: 7.54%; MIC [23]: 100 µg/mL; inhibition of growth at 30 µg/mL [24]: 0.66%; MIC [25]: > 30 µg/mL; MIC [26]: 75 µg/mL; inhibition of growth at 3 µg/mL [27]: 2.79%; MIC [28]: 125 µg/mL
